The text below walks through data of ChEMBL document CHEMBL1147839, “New highly hydrosoluble and not self-aggregated perylene derivatives with three and four polar side-chains as G-quadruplex telomere targeting agents and telomerase inhibitors” (Bioorg Med Chem Lett, 2007).

The species named for experiment [1] is Homo sapiens. Briefly: Inhibition of human telomerase at 2 uM after 2 hrs by TRAP assay. In a few lines: (§1)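 Modified TRAP with TSG4 substrate primer (0.4 μM) and 50 μM dNTPs in TRAP buffer (pH 8.3, 1.5 mM MgCl2, 68 mM KCl, 0.05% Tween 20, 1 mM EGTA). The mix was heated 90 C 10 min, then iced. Drug was preincubated 2 h at 30 C. SKN-Be neuroblastoma cell extract was added for 30 min at 30 C, then phenol/chloroform extraction. PCR (30 cycles) used 32P-TSG4, CXext primer and Taq. Runs done at least three independent times.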

Experiment [2] is filed under the species Homo sapiens. Briefly: Inhibition of human telomerase at 5 uM after 2 hrs by TRAP assay. A digest of the protocol:
as §1

Experiment [3] is filed under the species Homo sapiens. Briefly: Inhibition of human telomerase at 10 uM after 2 hrs by TRAP assay. A digest of the protocol: as §1
For experiment [4], the species on record is Homo sapiens. Briefly: Inhibition of human telomerase at 20 uM after 2 hrs by TRAP assay. A digest of the protocol:
as §1

Regarding `CN(C)CCCNc1cc2c3c(cc(NCCCN(C)C)c4c5ccc6c7c(ccc(c1c34)c75)C(=O)N(CCCN(C)C)C6=O)C(=O)N(CCCN(C)C)C2=O`, the inhibition in the experiment listed under Homo sapiens [1] turned out to be 12%; in the experiment listed under Homo sapiens [2], 47%; in the experiment filed under Homo sapiens [3] it was 56%; in the experiment listed under Homo sapiens [4] it was 59%.
For `CN(C)CCCNc1cc2c3c(ccc4c5c(NCCCN(C)C)cc6c7c(ccc(c1c34)c75)C(=O)N(CCCN(C)C)C6=O)C(=O)N(CCCN(C)C)C2=O`, in that order: 8%, 41%, 54% and 54%.
In the case of `CN(C)CCCNc1cc2c3c(ccc4c5ccc6c7c(ccc(c1c34)c75)C(=O)N(CCCN(C)C)C6=O)C(=O)N(CCCN(C)C)C2=O`, the inhibition in the experiment listed under Homo sapiens [1] amounted to 24%; in the experiment listed under Homo sapiens [2] it was 39%; in the experiment listed under Homo sapiens [3], 57%; in the experiment listed under Homo sapiens [4], 59%.
As to `CN(C)CCCNc1cc2c3c(ccc4c5c(Br)cc6c7c(ccc(c1c34)c75)C(=O)N(CCCN(C)C)C6=O)C(=O)N(CCCN(C)C)C2=O`, the inhibition in the experiment filed under Homo sapiens [1] was determined as 18%; in the experiment listed under Homo sapiens [2], 49%; in the experiment listed under Homo sapiens [3], 55%; in the experiment filed under Homo sapiens [4], 59%.
